Measured values from ChEMBL document CHEMBL1134779, “Synthesis and characterization of the antitumor activities of analogues of meridine, a marine pyridoacridine alkaloid” (J Med Chem, 2001).

Assays:
U-87 MG = experiment: In vitro inhibition of U-87 MG (human glioblastoma) cell growth.; type: functional, cell-based, U-87MG ATCC
Outline: (§1)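 Human cancer lines from ATCC, grown at 37 °C in sealed dishes in Eagle's MEM with 5% FCS. Cells were seeded at 40000 cells/mL and plated for 24 h before drug exposure. Six concentrations from 10^-5 to 10^-10 M were tested. Growth was read by MTT reduction to formazan at 570 nm (reference 630 nm), in sextuplicate. IC50 is the concentration giving 50% growth reduction versus control.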

PC-3 = experiment: In vitro inhibition of PC-3 (human prostate cancer) cell growth.; type: functional, cell-based; outline: as §1
SW1088 (human) = experiment: In vitro inhibition of SW1088 (human astrocytoma) cell growth.
LoVo = experiment: In vitro inhibition of LoVo (human colon cancer) cell growth.; type: functional, cell-based; outline: as §1
HCT-15 = experiment: In vitro inhibition of HCT-15 (human colon cancer) cell growth.; type: functional, cell-based; outline: as §1
U373 MG = experiment: In vitro inhibition of U-373 MG (human glioblastoma) cell growth.; type: functional, cell-based, U-373MG ATCC; outline: as §1
[1] = In vitro inhibition of T24 (human bladder cancer) cell growth.; type: functional, cell-based; settings: T-24; outline: as §1
J82 = experiment: In vitro inhibition of J82 (human bladder cancer) cell growth.; type: functional, cell-based; outline: as §1
T47D [2] = experiment: In vitro inhibition of T-47D (human breast cancer) cell growth.; type: functional, cell-based; outline: as §1
A549 = experiment: In vitro inhibition of A549 (human lung cancer) cell growth.; type: functional, cell-based; outline: as §1
A-427 = experiment: In vitro inhibition of A-427 (human lung cancer) cell growth.; type: functional, cell-based; outline: as §1
MCF7 = experiment: In vitro inhibition of MCF-7 (human breast cancer) cell growth.; type: functional, cell-based; outline: as §1
T47D [3] = experiment: Ctotoxic related antitumor activity against human cancer cell lines T-47 D; type: functional, cell-based; outline: as §1

SMILES	IC50 (U-87 MG)	IC50 (PC-3)	IC50 (SW1088 (human))	IC50 (LoVo)	IC50 (HCT-15)	IC50 (T47D [2])	IC50 (A549)	IC50 (MCF7)	IC50 (U373 MG)	IC50 [1]	IC50 (J82)	IC50 (A-427)	IC50 (T47D [3])
O=C1c2nccc(Cl)c2C(=O)c2c(-c3ccccc3[N+](=O)[O-])ccnc21	2000 nM	5000 nM	5400 nM	3900 nM	2800 nM	800 nM	900 nM	1800 nM	4800 nM	5500 nM	500 nM	3500 nM	–
O=C1c2nccc(O)c2C(=O)c2c(-c3ccccc3[N+](=O)[O-])ccnc21	800 nM	7300 nM	2900 nM	2900 nM	3500 nM	4500 nM	2300 nM	3900 nM	4000 nM	2300 nM	5300 nM	1200 nM	–
Nc1ccnc2c1C(=O)c1c(-c3ccccc3[N+](=O)[O-])ccnc1C2=O	2700 nM	5100 nM	4800 nM	5700 nM	500 nM	5500 nM	600 nM	3100 nM	3100 nM	3600 nM	3000 nM	5500 nM	–
O=C1c2nccc(Br)c2-c2nc3ccccc3c3ccnc1c23	700 nM	4900 nM	3000 nM	800 nM	3600 nM	4400 nM	3300 nM	1100 nM	900 nM	700 nM	9000 nM	700 nM	–
O=C1c2nccc(-c3ccccc3NC(=O)C(F)(F)F)c2C(=O)c2c([N+](=O)[O-])ccnc21	4700 nM	600 nM	6000 nM	900 nM	600 nM	4300 nM	900 nM	700 nM	900 nM	5400 nM	3900 nM	4500 nM	–
Nc1ccnc2c1C(=O)c1c(-c3ccccc3NC(=O)C(F)(F)F)ccnc1C2=O	300 nM	600 nM	800 nM	700 nM	600 nM	1200 nM	600 nM	800 nM	900 nM	700 nM	2700 nM	500 nM	–
O=C1c2nccc([N+](=O)[O-])c2-c2nc3ccccc3c3ccnc1c23	70 nM	4200 nM	5500 nM	90 nM	600 nM	600 nM	800 nM	70 nM	90 nM	700 nM	500 nM	2400 nM	–
CCOC(=O)c1cnc2c(c1)C(=O)c1c(-c3ccccc3NC(=O)C(F)(F)F)ccnc1C2=O	80 nM	1300 nM	800 nM	800 nM	100 nM	–	90 nM	500 nM	400 nM	600 nM	5200 nM	600 nM	2600 nM
O=C1c2nccc(O)c2-c2nc3ccccc3c3ccnc1c23 [MERIDINE]	100 nM	500 nM	2000 nM	70 nM	200 nM	70 nM	80 nM	90 nM	100 nM	50 nM	8200 nM	200 nM	–

Further lines, with some results ahead:

IC50 (U-87 MG)	IC50 (PC-3)	IC50 (SW1088 (human))	IC50 (LoVo)	IC50 (HCT-15)	IC50 (T47D [2])	IC50 (A549)	IC50 (MCF7)	SMILES	IC50 (U373 MG)	IC50 [1]	IC50 (J82)	IC50 (A-427)	IC50 (T47D [3])
50 nM	900 nM	3800 nM	60 nM	10 nM	2100 nM	70 nM	60 nM	O=C1c2nccc(Cl)c2C(=O)c2c(-c3ccccc3NC(=O)C(F)(F)F)ccnc21	90 nM	200 nM	3300 nM	600 nM	–
40 nM	900 nM	60 nM	40 nM	60 nM	200 nM	50 nM	30 nM	O=C1c2nc(O)ccc2C(=O)c2c(-c3ccccc3NC(=O)C(F)(F)F)ccnc21	40 nM	50 nM	2100 nM	40 nM	–
70 nM	5700 nM	2800 nM	700 nM	200 nM	2900 nM	80 nM	700 nM	CCOC(=O)c1cnc2c(c1)-c1nc3ccccc3c3ccnc(c13)C2=O	700 nM	900 nM	5200 nM	800 nM	–
0.9 nM	60 nM	60 nM	7 nM	8 nM	50 nM	6 nM	6 nM	O=C1c2ncccc2C(=O)c2c(-c3ccccc3NC(=O)C(F)(F)F)ccnc21	5 nM	200 nM	60 nM	30 nM	–
50 nM	600 nM	100 nM	80 nM	70 nM	500 nM	60 nM	80 nM	CN(C)c1ccnc2c1-c1nc3ccccc3c3ccnc(c13)C2=O	80 nM	200 nM	1300 nM	60 nM	–
9 nM	3100 nM	3900 nM	50 nM	90 nM	5100 nM	20 nM	50 nM	COc1ccnc2c1C(=O)c1c(-c3ccccc3[N+](=O)[O-])ccnc1C2=O	30 nM	20 nM	400 nM	700 nM	–
20 nM	500 nM	4300 nM	50 nM	100 nM	2700 nM	7 nM	80 nM	O=C1c2nccc(Cl)c2-c2nc3ccccc3c3ccnc1c23	100 nM	90 nM	90 nM	900 nM	–
< 0.1 nM	60 nM	60 nM	0.3 nM	2 nM	30 nM	0.3 nM	< 0.1 nM	COc1ccnc2c1-c1nc3ccccc3c3ccnc(c13)C2=O	< 0.1 nM	6 nM	0.9 nM	5 nM	–
< 0.1 nM	40 nM	60 nM	20 nM	5 nM	10 nM	20 nM	0.9 nM	O=C1c2ncccc2-c2nc3ccccc3c3ccnc1c23	0.7 nM	< 0.1 nM	7 nM	0.8 nM	–
70 nM	500 nM	80 nM	90 nM	300 nM	600 nM	80 nM	90 nM	Nc1ccnc2c1-c1nc3ccccc3c3ccnc(c13)C2=O	100 nM	70 nM	700 nM	60 nM	–
< 0.1 nM	50 nM	50 nM	0.1 nM	2 nM	30 nM	< 0.1 nM	0.3 nM	COc1ccnc2c1C(=O)c1c(-c3ccccc3NC(=O)C(F)(F)F)ccnc1C2=O	< 0.1 nM	7 nM	0.9 nM	50 nM	–
60 nM	2700 nM	90 nM	70 nM	90 nM	300 nM	70 nM	90 nM	CC(=O)Nc1ccnc2c1C(=O)c1c(-c3ccccc3NC(=O)C(F)(F)F)ccnc1C2=O	90 nM	400 nM	3500 nM	60 nM	–
60 nM	600 nM	400 nM	100 nM	200 nM	700 nM	60 nM	100 nM	CN(C)c1ccnc2c1C(=O)c1c(-c3ccccc3NC(=O)C(F)(F)F)ccnc1C2=O	300 nM	300 nM	2000 nM	70 nM	–
